According to ChEMBL document CHEMBL1122671, “Anticonvulsant activity of some 4-aminobenzamides” (J Med Chem, 1984):
Activity calls are given as the source filed them.

How the values were obtained:
[1] = tested on: Mus musculus; test: Anticonvulsant activity against MES (maximal electroshock) induced seizure in mice at 4 hr; +++ = Activity at 100 mg/kg.; assay type: functional, organism-based; set-up: dose 100 mg/kg
Procedure, shortened: (§1)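 Male Carworth Farms number-one mice received the compound ip in 30% polyethylene glycol 400. Doses were 30, 100 and 300 mg/kg, with 600 mg/kg in some cases. Maximal electroshock seizure protection was scored at 30 min and 4 h after dosing. Activity is coded by the lowest effective dose.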

[2] = Protective index (PI) which is defined as the ratio of TD50 to the ED50 (ScMet).; assay type: functional
Procedure, shortened: (§2)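 Both values come from ip dosing in 30% PEG 400 to male Carworth Farms number-one mice and were derived by the graphical method.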

[3] = Evaluation of neurologic deficit by rotarod procedure in mice.; assay type: ADME, organism-based; conditions: mouse, in vivo
Procedure, shortened: (§3)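 Male Carworth Farms number-one mice were dosed ip (30% PEG 400 vehicle) and placed on a 1-in. knurled plastic rod rotating at 6 rpm. Neurotoxicity meant failure to stay on the rod for 1 min. TD50 was determined graphically.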

[4] = tested on: Mus musculus; test: Anticonvulsant activity against scMet (subcutaneous metrazole) induced seizure in mice at 30 min; +++ = Activity at 100 mg/kg.; assay type: functional, organism-based; set-up: dose 100 mg/kg
[5] = tested on: Mus musculus; test: Anticonvulsant activity against MES (maximal electroshock) induced seizure in mice at 30 min; +++ = Activity at 100 mg/kg.; assay type: functional, organism-based; set-up: dose 100 mg/kg; procedure, shortened: as §1
[6] = tested on: Mus musculus; test: Evaluated for toxicity by using rotarod test at in mice 30 min; ++ indicates activity at 300 mg/kg.; assay type: organism-based; set-up: dose 300 mg/kg; conditions: in vivo, 0.5 h
Procedure, shortened: (§4)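 Neurotoxicity in male Carworth Farms number-one mice dosed ip in 30% PEG 400 at 30, 100, 300 and sometimes 600 mg/kg, tested 30 min or 4 h later. Mice placed on a 1-in. knurled rod rotating at 6 rpm; toxicity means failure to stay on the rod for 1 min. Scored by the lowest toxic dose; footnotes record loss of righting reflex or lethality.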

[7] = Protective index (PI) which is defined as the ratio of TD50 to the ED50 (MES).; assay type: functional; procedure, shortened: as §2
[8] = tested on: Mus musculus; test: Anticonvulsant activity against scMet (subcutaneous metrazole) induced seizure in mice at 4 hr; - indicates no activity at 600 mg/kg.; assay type: functional, organism-based; set-up: dose 600 mg/kg
Procedure, shortened: (§5)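 Male Carworth Farms number-one mice dosed ip (30% PEG 400) at 30, 100, 300 and in some cases 600 mg/kg. Pentylenetetrazole 85 mg/kg given sc as a 0.5% solution in the posterior midline, at 30 min or 4 h. Protection means no clonic spasm of at least 5 s within 30 min. Scored by the lowest protective dose.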

[9] = tested on: Mus musculus; test: Evaluated for toxicity by using rotarod test in mice at 4 hr; + indicates activity at 600 mg/kg.; assay type: organism-based; set-up: dose 600 mg/kg; conditions: in vivo; procedure, shortened: as §4
[10] = species on record: Mus musculus; test: Evaluation of inhibitory activity against scMet induced convulsions in mice; NA = No activity.; assay type: functional, organism-based
[11] = species on record: Mus musculus; test: Evaluation of neurologic deficit by rotarod procedure in mice; assay type: functional; procedure, shortened: as §3
[12] = tested on: Mus musculus; test: Evaluated for toxicity by using rotarod test at in mice 30 min; +++ = Activity at 100 mg/kg,*-Loss of righting reflex at less than 300 mg/kg; assay type: organism-based; conditions: in vivo, 0.5 h; procedure, shortened: as §4
[13] = tested on: Mus musculus; test: Evaluated for toxicity by using rotarod test in mice at 4 hr; ++ = Activity at 300 mg/kg.; assay type: organism-based; set-up: dose 300 mg/kg; conditions: in vivo; procedure, shortened: as §4
[14] = tested on: Mus musculus; test: Anticonvulsant activity against scMet (subcutaneous metrazole) induced seizure in mice at 30 min; ++ = Activity at 300 mg/kg.; assay type: functional, organism-based; set-up: dose 300 mg/kg
[15] = tested on: Mus musculus; test: Anticonvulsant activity against MES (maximal electroshock) induced seizure in mice at 4 hr; ++ = Activity at 300 mg/kg.; assay type: functional, organism-based; set-up: dose 300 mg/kg; procedure, shortened: as §1
[16] = tested on: Mus musculus; test: Anticonvulsant activity against scMet (subcutaneous metrazole) induced seizure in mice at 4 hr; ++ = Activity at 300 mg/kg.; assay type: functional, organism-based; set-up: dose 300 mg/kg
[17] = tested on: Mus musculus; test: Evaluation of neurologic deficit by rotarod procedure in mice*-No activity at 300 mg/kg; assay type: functional; procedure, shortened: as §3
[18] = tested on: Mus musculus; test: Anticonvulsant activity against scMet (subcutaneous metrazole) induced seizure in mice at 30 min; d = No activity at 300 mg/kg.; assay type: functional, organism-based; set-up: dose 300 mg/kg
[19] = tested on: Mus musculus; test: Anticonvulsant activity against MES (maximal electroshock) induced seizure in mice at 4 hr; d = No Activity at 300 mg/kg.; assay type: functional, organism-based; set-up: dose 300 mg/kg; procedure, shortened: as §1
[20] = tested on: Mus musculus; test: Anticonvulsant activity against scMet (subcutaneous metrazole) induced seizure in mice at 4 hr; d = No activity at 300 mg/kg.; assay type: functional, organism-based; set-up: dose 300 mg/kg
[21] = species on record: Mus musculus; test: Evaluation of inhibitory activity against scMet induced convulsions in mice; assay type: functional
[22] = tested on: Mus musculus; test: Evaluated for toxicity by using rotarod test at in mice 30 min; +++ = Activity at 100 mg/kg, *-Loss of righting reflex at less than 300 mg/kg,LD50 less than 600 mg/kg; assay type: organism-based; conditions: in vivo, 0.5 h; procedure, shortened: as §4
[23] = tested on: Mus musculus; test: Evaluated for toxicity by using rotarod test at in mice 30 min; +++ = Activity at 100 mg/kg,*- Loss of righting reflex at less than 600 mg/kg; assay type: organism-based; conditions: in vivo, 0.5 h; procedure, shortened: as §4
[24] = tested on: Mus musculus; test: Anticonvulsant activity against scMet (subcutaneous metrazole) induced seizure in mice at 4 hr; - = No activity at 600 mg/kg.; assay type: functional, organism-based; set-up: dose 600 mg/kg; procedure, shortened: as §5
[25] = tested on: Mus musculus; test: Anticonvulsant activity against scMet (subcutaneous metrazole) induced seizure in mice at 4 hr; f = No activity at 100 mg/kg; assay type: functional, organism-based; set-up: dose 100 mg/kg
[26] = tested on: Mus musculus; test: Evaluated for toxicity by using rotarod test at in mice 30 min; +++ = activity at 100 mg/kg *-LD50 less than 300 mg/kg; assay type: organism-based; conditions: in vivo, 0.5 h; procedure, shortened: as §4
[27] = tested on: Mus musculus; test: Anticonvulsant activity against MES (maximal electroshock) induced seizure in mice at 30 min; +++ = activity at 100 mg/kg; assay type: functional, organism-based; set-up: dose 100 mg/kg; procedure, shortened: as §1
[28] = tested on: Mus musculus; test: Anticonvulsant activity against MES (maximal electroshock) induced seizure in mice at 4 hr; f = No activity at 100 mg/kg; assay type: functional, organism-based; set-up: dose 100 mg/kg; procedure, shortened: as §1
[29] = tested on: Mus musculus; test: Evaluated for toxicity by using rotarod test in mice at 4 hr; f = No activity at 100 mg/kg; assay type: organism-based; set-up: dose 100 mg/kg; conditions: in vivo; procedure, shortened: as §4
[30] = tested on: Mus musculus; test: Anticonvulsant activity against scMet (subcutaneous metrazole) induced seizure in mice at 30 min; f = No activity at 100 mg/kg; assay type: functional, organism-based; set-up: dose 100 mg/kg
[31] = tested on: Mus musculus; test: Anticonvulsant activity against scMet (subcutaneous metrazole) induced seizure in mice at 30 min; ++ indicates activity at 300 mg/kg.; assay type: functional, organism-based; set-up: dose 300 mg/kg
[32] = tested on: Mus musculus; test: Anticonvulsant activity against MES (maximal electroshock) induced seizure in mice at 30 min; + indicates activity at 600 mg/kg.; assay type: functional, organism-based; set-up: dose 600 mg/kg
Procedure, shortened: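 Male Carworth Farms number-one mice; compounds in 30% polyethylene glycol 400, given ip at 30, 100 and 300 mg/kg, some also at 600 mg/kg. Maximal electroshock challenge at 30 min or 4 h after dosing. Scored by the lowest dose giving protection (++++ 30, +++ 100, ++ 300, + 600 mg/kg; - none at 600).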

[33] = tested on: Mus musculus; test: Anticonvulsant activity against scMet (subcutaneous metrazole) induced seizure in mice at 4 hr; ++ indicates activity at 300 mg/kg.; assay type: functional, organism-based; set-up: dose 300 mg/kg
[34] = tested on: Mus musculus; test: Evaluated for toxicity by using rotarod test in mice at 4 hr; ++ indicates activity at 300 mg/kg.; assay type: organism-based; set-up: dose 300 mg/kg; conditions: in vivo; procedure, shortened: as §4
[35] = tested on: Mus musculus; test: Anticonvulsant activity against MES (maximal electroshock) induced seizure in mice at 4 hr; Activity at 300 mg/kg.; assay type: functional, organism-based; set-up: dose 300 mg/kg; procedure, shortened: as §1

Nc1ccc(C(=O)NC2CCCCC2)cc1
Activity [1]: Activity at 100 mg/kg | PI [2]: 1.5 | TD50 [3]: 189 mg/kg | Activity [4]: Activity at 100 mg/kg | Activity [5]: Activity at 100 mg/kg | Toxicity [6]: activity at 300 mg/kg | PI [7]: 2.8 | Activity [8]: Not toxic | Toxicity [9]: activity at 300 mg/kg

CCCN(CCC)C(=O)c1ccc(N)cc1
ED50 [10]: inactive | TD50 [11]: 116 mg/kg | Toxicity [12]: Activity at 100 mg/kg,*-Loss of righting reflex at < 300 mg/kg | Activity [5]: Activity at 100 mg/kg | PI [7]: 1.9 | Toxicity [13]: Activity at 100 mg/kg,*-Loss of righting reflex at < 300 mg/kg | Activity [14]: Activity at 100 mg/kg | Activity [15]: Activity at 100 mg/kg | Activity [16]: Activity at 100 mg/kg

CCCCNC(=O)c1ccc(N)cc1
TD50 [17]: 105 mg/kg | PI [2]: 1.3 | Activity [18]: No activity | Activity [19]: No activity | Activity [5]: Activity at 100 mg/kg | PI [7]: 2.2 | Toxicity [13]: Activity at 100 mg/kg, *-Loss of righting reflex at < 300mg/kg,LD50 < 600 mg/kg | Activity [20]: No activity | ED50 [21]: 83 mg/kg | Toxicity [22]: Activity at 100 mg/kg, *-Loss of righting reflex at < 300mg/kg,LD50 < 600 mg/kg

Nc1ccc(C(=O)Nc2ccccc2)cc1
PI [2]: 1.9 | Activity [4]: Activity at 100 mg/kg | TD50 [11]: 111 mg/kg | PI [7]: 2.2 | Toxicity [23]: Activity at 100 mg/kg,*- Loss of righting reflex at < 600 mg/kg | Activity [24]: Not toxic | Toxicity [13]: Activity at 100 mg/kg,*- Loss of righting reflex at < 600 mg/kg | Activity [15]: Activity at 100 mg/kg

CCCCCCNC(=O)c1ccc(N)cc1
Activity [25]: No activity | Toxicity [26]: activity at 100 mg/kg *-LD50 < 300 mg/kg | Activity [27]: activity at 100 mg/kg | Activity [28]: No activity | Toxicity [29]: No activity | Activity [30]: No activity

CC(CNC(=O)c1ccc(N)cc1)c1ccccc1 (stereo not drawn)
Activity [31]: activity at 300 mg/kg | Activity [32]: activity at 300 mg/kg | Activity [33]: activity at 300 mg/kg | Toxicity [34]: activity at 300 mg/kg | Toxicity [6]: activity at 300 mg/kg | Activity [35]: activity at 300 mg/kg
